Values after ≈ are worked out from the molar mass of the structure shown. Active and inactive are the calls of the source. No cut-off for these calls is given here.

For one assay, the system named is Leptosphaeria sacchari. As to the kind of experiment: Inhibition of Leptosphaeria sacchari tyrosinase using L-DOPA as substrate at 0.1 mM incubated for 10 mins prior to substrate addition […] by spectrophotometry.
Consider `c1nnc2[nH]ncc2n1`, for which the inhibition (usually the change of the read-out against control, counted positive when it falls) came to 48%.

The subject of a further assay is Leptosphaeria sacchari. The experiment in a line: Inhibition of Leptosphaeria sacchari tyrosinase using L-DOPA as substrate assessed as remaining activity at 0.3 mg/ml incubated for 10 mins prior to substrate addition […] by spectrophotometry.
On to `CCOc1ccc(S(=O)(=O)N2CCN(C)CC2)cc1-c1nnc2c(n1)c(C)nn2C`, for which the Activity worked out at 41.2%.
On the same count and under the same terms, the figure for `CCOc1ccc(S(=O)(=O)N2CCCC2)cc1-c1nnc2c(n1)c(C)nn2C` is 39.6%; for `CCOc1ccc(S(=O)(=O)NCCN2CCOCC2)cc1-c1nnc2c(n1)c(C)nn2C` it is 37.9%.
The same measure, in the same setting: the figure for `CCOc1ccc(S(=O)(=O)NCCNS(=O)(=O)c2ccc(OCC)c(-c3nnc4c(n3)c(C)nn4C)c2)cc1-c1nnc2c(n1)c(C)nn2C` is 20.2%; for `CCCc1nn(C)c2nnc(-c3cc(S(=O)(=O)N4CCN(C)CC4)ccc3OCC)nc12` it is 42.9%; for `CCOc1ccc(S(=O)(=O)N2CCNCC2)cc1-c1nnc2c(n1)c(C)nn2C` it is 29.5%.
Take `CCOc1ccc(S(=O)(=O)NCCN)cc1-c1nnc2c(n1)c(C)nn2C`: the Activity was 3.7%.
On the same count and under the same terms, the value for `CCOc1ccc(S(=O)(=O)N2CCCNCC2)cc1-c1nnc2c(n1)c(C)nn2C` was 33.5%.
Same read-out and setting: the figure for `CCOc1ccc(S(=O)(=O)N2CCCCC2)cc1-c1nnc2c(n1)c(C)nn2C` is 40.2%; for `CCOc1ccc(S(=O)(=O)N2CCN(C)CC2)cc1-c1nnc2nn(C)c(C)c2n1` it is 45.2%; for `CCOc1ccc(S(=O)(=O)N(CC)CC)cc1-c1nnc2c(n1)c(C)nn2C` it is 31.7%.
Still for that read-out and setting: the figure for `CCOc1ccc(S(=O)(=O)N2CCOCC2)cc1-c1nnc2c(n1)c(C)nn2C` is 48.6%.
Consider `CCOc1ccc(S(=O)(=O)NCCO)cc1-c1nnc2c(n1)c(C)nn2C`, for which the Activity came to 60.5%.

Another assay relates to Leptosphaeria sacchari. As to the kind of experiment: Inhibition of Leptosphaeria sacchari tyrosinase using L-DOPA as substrate at 0.3 mg/ml incubated for 10 mins prior to substrate addition […] by spectrophotometry.
Take `CCOc1ccc(S(=O)(=O)N2CCN(C)CC2)cc1-c1nnc2c(n1)c(C)nn2C`: the inhibition was found to be 58.8%.
The same measure, in the same setting: the value for `CCOc1ccc(S(=O)(=O)N2CCCC2)cc1-c1nnc2c(n1)c(C)nn2C` was 60.4%; that for `CCOc1ccc(S(=O)(=O)NCCN2CCOCC2)cc1-c1nnc2c(n1)c(C)nn2C` was 62.1%.
Still for that read-out and setting: the figure for `CCOc1ccc(S(=O)(=O)NCCNS(=O)(=O)c2ccc(OCC)c(-c3nnc4c(n3)c(C)nn4C)c2)cc1-c1nnc2c(n1)c(C)nn2C` is 79.7%; for `CCCc1nn(C)c2nnc(-c3cc(S(=O)(=O)N4CCN(C)CC4)ccc3OCC)nc12` it is 57.1%; for `CCOc1ccc(S(=O)(=O)N2CCNCC2)cc1-c1nnc2c(n1)c(C)nn2C` it is 70.5%.
Same read-out and setting: the value for `CCOc1ccc(S(=O)(=O)NCCN)cc1-c1nnc2c(n1)c(C)nn2C` was 96.3%; that for `CCOc1ccc(S(=O)(=O)N2CCCNCC2)cc1-c1nnc2c(n1)c(C)nn2C` was 62.1%; that for `CCOc1ccc(S(=O)(=O)N2CCCCC2)cc1-c1nnc2c(n1)c(C)nn2C` was 59.8%.
`CCOc1ccc(S(=O)(=O)N2CCN(C)CC2)cc1-c1nnc2nn(C)c(C)c2n1` showed an inhibition of 54.8%.
Turning to `CCOc1ccc(S(=O)(=O)N(CC)CC)cc1-c1nnc2c(n1)c(C)nn2C`, the inhibition worked out at 68.3%.
The same measure, in the same setting: the value for `CCOc1ccc(S(=O)(=O)N2CCOCC2)cc1-c1nnc2c(n1)c(C)nn2C` was 51.4%; that for `CCOc1ccc(S(=O)(=O)NCCO)cc1-c1nnc2c(n1)c(C)nn2C` was 39.5%.

The next assay concerns Leptosphaeria sacchari. The experiment in a line: Inhibition of Leptosphaeria sacchari tyrosinase using L-DOPA as substrate at 1 mM incubated for 10 mins prior to substrate addition […] by spectrophotometry.
As to `c1nnc2[nH]ncc2n1`, the inhibition entry was “Active”.

The next assay is filed under the species Oryctolagus cuniculus. As to the kind of experiment: Inhibition of rabbit platelet PDE5A using [3H]cGMP as substrate at 1 uM after 30 mins by scintillation proximity assay. An outline of the steps:
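PDE5A isolated from rabbit platelets; tritium scintillation proximity assay in 50 mM Tris-HCl pH 7.5 with 8.3 mM MgCl2 and 1.7 mM EGTA. Compounds tested at 1 µM from DMSO stock, final DMSO <1%. Enzyme limited to ≤15% substrate hydrolysis. Duplicates. % inhibition = [1 − (CPM sample − blank)/(CPM water control − blank)] × 100.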
A general note: SPA uses beads or plates that emit light when radiolabelled molecules are held near them.
`CCOc1ccc(S(=O)(=O)N2CCCN(S(=O)(=O)c3ccc(OCC)c(-c4nnc5c(n4)c(C)nn5C)c3)CC2)cc1-c1nnc2c(n1)c(C)nn2C` came in with an inhibition of 26.7%.
The same measure, in the same setting: the value for `CCOc1ccc(S(=O)(=O)N2CCN(C)CC2)cc1-c1nnc2c(n1)c(C)nn2C` was 6%; that for `CCOc1ccc(S(=O)(=O)N2CCN(S(=O)(=O)c3ccc(OCC)c(-c4nnc5c(n4)c(C)nn5C)c3)CC2)cc1-c1nnc2c(n1)c(C)nn2C` was 11.4%; that for `CCOc1ccc(S(=O)(=O)N2CCCC2)cc1-c1nnc2c(n1)c(C)nn2C` was 24.1%.
Still for that read-out and setting: the figure for `CCOc1ccc(S(=O)(=O)NCCN2CCOCC2)cc1-c1nnc2c(n1)c(C)nn2C` is 13.3%; for `CCCc1nn(C)c2c(=O)[nH]c(-c3cc(S(=O)(=O)N4CCN(C)CC4)ccc3OCC)nc12` it is 98.9%.
Take `CCOc1ccc(S(=O)(=O)NCCNS(=O)(=O)c2ccc(OCC)c(-c3nnc4c(n3)c(C)nn4C)c2)cc1-c1nnc2c(n1)c(C)nn2C`: the inhibition is 28.1%.
The same measure, in the same setting: the figure for `CCCc1nn(C)c2nnc(-c3cc(S(=O)(=O)N4CCN(C)CC4)ccc3OCC)nc12` is 5.8%; for `CCOc1ccc(S(=O)(=O)N2CCNCC2)cc1-c1nnc2c(n1)c(C)nn2C` it is 26.5%; for `CCOc1ccc(S(=O)(=O)NCCN)cc1-c1nnc2c(n1)c(C)nn2C` it is 0%.
The same measure, in the same setting: the figure for `CCOc1ccc(S(=O)(=O)N2CCCNCC2)cc1-c1nnc2c(n1)c(C)nn2C` is 0.6%; for `CCOc1ccc(S(=O)(=O)N2CCCCC2)cc1-c1nnc2c(n1)c(C)nn2C` it is 29.5%; for `CCOc1ccc(S(=O)(=O)N2CCN(C)CC2)cc1-c1nnc2nn(C)c(C)c2n1` it is 0%.
Same read-out and setting: the figure for `CCOc1ccc(S(=O)(=O)N(CC)CC)cc1-c1nnc2c(n1)c(C)nn2C` is 16.4%.
For `CCOc1ccc(S(=O)(=O)N2CCOCC2)cc1-c1nnc2c(n1)c(C)nn2C`, the inhibition was 0%.

Molecular target in another assay: not listed separately
The experiment in a line: Inhibition of Leptosphaeria sacchari tyrosinase using L-DOPA as substrate incubated for 10 mins prior to substrate addition […] by spectrophotometry.
With `CCOc1ccc(S(=O)(=O)N2CCN(C)CC2)cc1-c1nnc2c(n1)c(C)nn2C`, the IC50 (as a rule, the point on the concentration scale where inhibition reaches its midpoint) was 110 µg/mL (≈ 255 µM).
`CCOc1ccc(S(=O)(=O)N2CCCC2)cc1-c1nnc2c(n1)c(C)nn2C` returned an IC50 of 90 µg/mL (≈ 224 µM). The IC50 values of the last two molecules are within 1.5-fold of each other.
On to `CCOc1ccc(S(=O)(=O)NCCN2CCOCC2)cc1-c1nnc2c(n1)c(C)nn2C`, for which the IC50 came out at 150 µg/mL (≈ 325 µM).
Same read-out and setting: the value for `CCOc1ccc(S(=O)(=O)NCCNS(=O)(=O)c2ccc(OCC)c(-c3nnc4c(n3)c(C)nn4C)c2)cc1-c1nnc2c(n1)c(C)nn2C` was 900 µg/mL (≈ 1250 µM); that for `CCCc1nn(C)c2nnc(-c3cc(S(=O)(=O)N4CCN(C)CC4)ccc3OCC)nc12` was 120 µg/mL (≈ 261 µM); that for `CCOc1ccc(S(=O)(=O)N2CCNCC2)cc1-c1nnc2c(n1)c(C)nn2C` was 80 µg/mL (≈ 192 µM).
Same read-out and setting: the value for `CCOc1ccc(S(=O)(=O)NCCN)cc1-c1nnc2c(n1)c(C)nn2C` was 70 µg/mL (≈ 179 µM); that for `CCOc1ccc(S(=O)(=O)N2CCCNCC2)cc1-c1nnc2c(n1)c(C)nn2C` was 100 µg/mL (≈ 232 µM).
Regarding `CCOc1ccc(S(=O)(=O)N2CCCCC2)cc1-c1nnc2c(n1)c(C)nn2C`, the IC50 was 120 µg/mL (≈ 288 µM).
The same measure, in the same setting: the value for `CCOc1ccc(S(=O)(=O)N2CCN(C)CC2)cc1-c1nnc2nn(C)c(C)c2n1` was 140 µg/mL (≈ 324 µM); that for `CCOc1ccc(S(=O)(=O)N(CC)CC)cc1-c1nnc2c(n1)c(C)nn2C` was 120 µg/mL (≈ 297 µM); that for `CCOc1ccc(S(=O)(=O)N2CCOCC2)cc1-c1nnc2c(n1)c(C)nn2C` was 150 µg/mL (≈ 358 µM).
On the same count and under the same terms, the figure for `CCOc1ccc(S(=O)(=O)NCCO)cc1-c1nnc2c(n1)c(C)nn2C` is 100 µg/mL (≈ 255 µM).

Values taken from ChEMBL document CHEMBL3351826, “Synthesis of pyrazolo[4,3-e][1,2,4]triazine sulfonamides, novel Sildenafil analogs with tyrosinase inhibitory activity” (Bioorg Med Chem, 2014).
